pIC50: −log10 of the molar value. ≈ marks a conversion by molar mass, not a printed value. Calls of active or inactive are those of the source. The calls are words filed in the database; no cut-off is given here.
Tests used:
[1] = biological target: Melanin-concentrating hormone receptor 1 (Rattus norvegicus, UniProt P97639); assay: Displacement of [125I]-MCH(4-19) from rat MCHR1 expressed in CHO cell membranes after 1 hr by liquid scintillation counting
Procedure, shortened: (§1)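 Membranes from CHO cells stably expressing human or rat MCHR1, prepared by homogenization and 100,000×g centrifugation, in 20 mM Tris-HCl pH 7.5 with 5 mM EDTA and protease inhibitors. Incubated with test compound and [125I]-MCH(4–19) for 1 h at room temperature. Filtered on PEI-treated GF/C filters and counted by scintillation. Nonspecific binding defined with cold MCH(1–19). IC50 from duplicate experiment.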

[2] = biological target: T1, Melanin-concentrating hormone receptor 1 (Homo sapiens, UniProt Q99705); assay: Displacement of [125I]-MCH(4 to 19) from human MCHR1 expressed in CHO cell membranes after 1 hr by liquid scintillation counting; procedure, shortened: as §1
T1 sequence (Q99705 whole entry): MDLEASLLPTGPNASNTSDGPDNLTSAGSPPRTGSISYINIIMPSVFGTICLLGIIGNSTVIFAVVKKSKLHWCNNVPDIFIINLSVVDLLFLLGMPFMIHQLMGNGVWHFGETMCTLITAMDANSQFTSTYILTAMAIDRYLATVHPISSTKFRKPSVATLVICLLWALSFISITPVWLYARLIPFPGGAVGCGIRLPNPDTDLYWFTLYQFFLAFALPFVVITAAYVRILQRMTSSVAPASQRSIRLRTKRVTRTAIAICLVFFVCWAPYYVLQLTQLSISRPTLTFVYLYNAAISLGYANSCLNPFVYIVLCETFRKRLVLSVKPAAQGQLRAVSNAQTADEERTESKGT

CYP3A4 = CYP3A4 (Homo sapiens, UniProt P08684); assay: Time dependent inhibition of CYP3A4 in human liver microsomes assessed as conversion of testosterone to 6beta-hydroxytestosterone by measuring remaining activity at 30 uM by UPLC analysis in presence of NADPH generating system; assay type: ADME; details: read-out: Activity
Sequence of CYP3A4 (P08684 whole entry): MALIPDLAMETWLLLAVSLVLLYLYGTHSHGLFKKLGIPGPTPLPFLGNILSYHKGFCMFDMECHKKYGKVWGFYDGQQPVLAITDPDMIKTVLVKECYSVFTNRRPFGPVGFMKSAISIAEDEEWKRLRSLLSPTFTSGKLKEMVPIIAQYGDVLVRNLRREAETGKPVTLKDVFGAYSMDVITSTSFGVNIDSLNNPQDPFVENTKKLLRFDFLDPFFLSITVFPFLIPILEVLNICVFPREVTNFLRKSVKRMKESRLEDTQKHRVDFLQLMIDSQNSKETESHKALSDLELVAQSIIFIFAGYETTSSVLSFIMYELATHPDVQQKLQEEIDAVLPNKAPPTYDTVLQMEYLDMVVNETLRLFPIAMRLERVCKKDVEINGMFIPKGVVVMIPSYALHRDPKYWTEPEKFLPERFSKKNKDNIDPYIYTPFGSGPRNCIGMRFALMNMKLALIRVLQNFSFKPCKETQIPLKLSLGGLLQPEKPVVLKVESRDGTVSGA
Procedure, shortened: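 Single-point assay: test compound at 30 µM preincubated with human liver microsomes at 37 °C in phosphate buffer pH 7.4 with an NADPH-generating system. Residual CYP3A4 activity then measured as testosterone 6β-hydroxylation by UPLC. Percent remaining = activity with preincubation (% of DMSO control) over activity without preincubation; n = 2.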

Cytochrome P450 3A4 = Cytochrome P450 3A4 (Homo sapiens, UniProt P08684); assay: Time dependent inhibition of CYP3A4 in human liver microsomes at 10 uM; assay type: ADME
Sequence of Cytochrome P450 3A4 (P08684 whole entry): as above

Rattus norvegicus [3] = assay: Anorectic effect in DIO-F344/Jcl rat assessed as inhibition of food intake at 10 mg/kg, po administered 2 hrs before onset of dark period for 2 days; assay type: functional; design: scale not given: the % may be the effect or the level left
Procedure, shortened: (§2)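 Male DIO-F344/Jcl rats, 45 weeks old, on high-fat diet from 5 weeks of age, singly housed on powdered high-fat diet and habituated to oral dosing with tap water. Grouped by day-0 food intake and body weight. Dosed orally once daily, suspended in 0.5% methylcellulose at 2 mL/kg, 2 h before dark onset, for 2 days; n = 6. Cumulative 2-day food intake is expressed relative to the vehicle group.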

[4] = biological target: T1, Melanin-concentrating hormone receptor 1; assay: Antagonist activity at human MCHR1 expressed in CHO cells assessed as change in MCH(4 to 19)-stimulated Ca2+ concentration by Ca2+ mobilization assay; assay type: functional, cell-based
Procedure, shortened: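 CHO dhfr− cells stably transfected with human MCHR1 (clone 4), seeded at 20000 cells/well and cultured about 24 h. Loaded with Fluo4 calcium dye for 30 min at 37 °C. Test compound in 10 mM HEPES pH 7.4 buffer with 0.1% BSA added, then MCH(4–19) at 2 nM final. Fluorescence read every 2 s; inhibition rate (%) taken relative to ligand-alone and DMSO-alone wells.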

[5] = AUC( 0 to 8 hrs) Sprague-Dawley rat plasma at 1 mg/kg, po administered through cassette dosing by LC/MS/MS analysis; assay type: ADME, organism-based; design: dose 1 mg/kg, time < 8 hr, route oral
Procedure, shortened: (§3)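 Male SD rats (eight weeks old), fed, cassette-dosed iv at 0.1 mg/kg or orally at 1 mg/kg as a suspension in 0.5% methylcellulose; n = 3. Plasma obtained by centrifugation of blood, deproteinized with acetonitrile, and measured by LC/MS/MS. AUC covers 0–8 h. Bioavailability, total clearance and Vss are derived from the iv and po data.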

[6] = Volume of distribution in steady state in Sprague-Dawley rat plasma at 0.1 mg/kg, iv administered through cassette dosing by LC/MS/MS analysis; assay type: ADME, organism-based; details: read-out: Vdss; procedure, shortened: as §3
[7] = Total clearance in Sprague-Dawley rat plasma at 0.1 mg/kg, iv administered through cassette dosing by LC/MS/MS analysis; assay type: ADME, organism-based; procedure, shortened: as §3
[8] = Solubility of compound at pH 6.8; assay type: physicochemical; details: buffer
[9] = Tmax in Sprague-Dawley rat plasma at 1 mg/kg, po administered through cassette dosing by LC/MS/MS analysis; assay type: ADME, organism-based; procedure, shortened: as §3
Rattus norvegicus [10] = assay: Anorectic effect in DIO-F344/Jcl rat assessed as inhibition of food intake at 3 mg/kg, po administered 2 hrs before onset of dark period for 2 days; assay type: functional; procedure, shortened: as §2
[11] = Oral bioavailability in Sprague-Dawley rat plasma at 1 mg/kg administered through cassette dosing by LC/MS/MS analysis; assay type: ADME, organism-based; procedure, shortened: as §3
[12] = Cmax in Sprague-Dawley rat at 1 mg/kg, po administered through cassette dosing by LC/MS/MS analysis; assay type: ADME, organism-based; design: dose 1 mg/kg, route oral; details: in vivo; procedure, shortened: as §3

Sequence of Melanin-concentrating hormone receptor 1 (Rattus norvegicus, UniProt P97639) (P97639 whole entry): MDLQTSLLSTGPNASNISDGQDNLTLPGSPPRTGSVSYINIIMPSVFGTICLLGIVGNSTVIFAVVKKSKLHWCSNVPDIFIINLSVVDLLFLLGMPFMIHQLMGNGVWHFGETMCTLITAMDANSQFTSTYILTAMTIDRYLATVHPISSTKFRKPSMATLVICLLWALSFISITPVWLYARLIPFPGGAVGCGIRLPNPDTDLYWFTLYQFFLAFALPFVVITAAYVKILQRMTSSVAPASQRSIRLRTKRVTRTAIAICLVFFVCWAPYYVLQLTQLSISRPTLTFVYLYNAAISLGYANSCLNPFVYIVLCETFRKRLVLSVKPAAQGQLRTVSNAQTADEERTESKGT

CCCn1c(C2CC2)nc2ccc(-n3ccc(OCc4ccc(Cl)cc4)cc3=O)cc21
pIC50 [1]: 6.96
pIC50 [2]: 7.07

Cn1c(C2CC2)nc2ccc(-n3ccc(OCc4cccc(Cl)c4)cc3=O)cc21
pIC50 [1]: 7.14
pIC50 [2]: 7.00

Cc1c(C2CC2)nc2cnc(-n3ccc(OCc4ccc(Cl)cc4)cc3=O)cn12
pIC50 [2]: 7.36

Cn1c(CC2CC2)nc2ccc(-n3ccc(OCc4ccc(F)cc4)cc3=O)cc21
pIC50 [1]: 6.85
pIC50 [2]: 7.05

Cn1c(C2CC2)nc2ccc(-n3ccc(OCc4cc(C(F)(F)F)cs4)cc3=O)cc21
pIC50 [1]: 7.77
pIC50 [2]: 7.47
activity at 30 µM (CYP3A4): 87%

Cc1c(C2CC2)nc2ccc(-n3ccc(OCc4ccc(Cl)cc4)cc3=O)cn12
inhibition (INH) (Cytochrome P450 3A4): Active

Cn1c(C2CC2)nc2ccc(-n3ccc(OCc4ncc(Cl)cn4)cc3=O)cc21
pIC50 [1]: 6.05
pIC50 [2]: < 6.00

Cn1c(C2CC2)nc2ccc(-n3ccc(OCc4ccc(Cl)cn4)cc3=O)cc21
pIC50 [1]: 7.33
pIC50 [2]: 7.14

Cc1c(C2CC2)nc2ncc(-n3ccc(OCc4ccc(Cl)cc4)cc3=O)cn12
pIC50 [2]: < 6.00

Cn1c(C2CC2)nc2ccc(-n3ccc(OCc4ccc(C(F)(F)F)s4)cc3=O)cc21
pIC50 [1]: 7.89
Activity (Rattus norvegicus [3]): 20.3%
pIC50 [4]: 7.74
pIC50 [2]: 7.80
AUC(0-t) at 8 h [5]: 2020 ng·h/mL
Vd [6]: 0.979 L/kg
clearance [7]: 4.75 mL/min/kg
activity at 30 µM (CYP3A4): 97%
solubility [8]: 0.25 µg/mL (≈ 0.561 µM)
Tmax [9]: 2.7 h
Activity (Rattus norvegicus [10]): Active
bioavailability [11]: 57%
Cmax [12]: 298 ng/mL

Cn1c(C2CC2)nc2ccc(-n3ccc(OCc4csc(C(F)(F)F)c4)cc3=O)cc21
pIC50 [1]: 7.54
pIC50 [2]: 7.39
activity at 30 µM (CYP3A4): 96%

Cn1c(CC(C)(C)C)nc2ccc(-n3ccc(OCc4ccc(F)cc4)cc3=O)cc21
pIC50 [1]: < 6.00
pIC50 [2]: < 6.00

Cn1c(C2CC2)nc2ccc(-n3ccc(OCc4cccs4)cc3=O)cc21
pIC50 [1]: 6.92
pIC50 [2]: 7.12

Cn1c(C2CC2)nc2ccc(-n3ccc(OCc4ccccc4)cc3=O)cc21
pIC50 [1]: 7.37
pIC50 [2]: 7.35

Cn1c(C2CC2)nc2ccc(-n3ccc(OCc4csc(Cl)c4)cc3=O)cc21
pIC50 [1]: 8.03
pIC50 [2]: 7.85
activity at 30 µM (CYP3A4): 44%

Source: ChEMBL document CHEMBL3792381, “Amine-free melanin-concentrating hormone receptor 1 antagonists: Novel 1-(1H-benzimidazol-6-yl)pyridin-2(1H)-one derivatives and design to avoid CYP3A4 time-dependent inhibition” (Bioorg Med Chem, 2016)
